# According to publication PMC2190579 (The Journal of Cell Biology, 2001):
# Legend:
# [1] = target: αVβ5 integrin (human (endogenous in K562)) (UniProt P06756); test: ligand-coated bead binding to cells
# [2] = target: αVβ3 integrin (human (endogenous in K562)) (UniProt P06756); test: ligand-coated bead binding to cells
# wild-type P2Y2R [3] = test: FAK phosphorylation in 1321N1 transfectants; assay type: cell-based, human
# wild-type P2Y2R [4] = test: ERK1/2 phosphorylation in 1321N1 transfectants; assay type: cell-based, human
# How it was run: (§1)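 1321N1 astrocytoma cells stably expressing HA-tagged P2Y2R (retroviral pLXSN, G418-selected) were grown to 80% confluence and serum-starved 24 h at 37°C. They were preincubated 30 min with buffer or 10 μM BAPTA-AM, then given 100 μM UTP. Lysates were run on 7.5% SDS-PAGE and immunoblotted for phospho-p42/p44 ERK1/2. Chemiluminescence was quantitated and normalised by reprobing for total ERK1/2.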
# RGE mutant P2Y2R [5] = test: ERK1/2 phosphorylation in 1321N1 transfectants; assay type: cell-based, human; details: 100 μM UTP after 30 min preincubation with 10 μM BAPTA-AM
# How it was run: as §1
# RGE mutant P2Y2R [6] = test: FAK phosphorylation in 1321N1 transfectants; assay type: cell-based, human; details: 1 mM UTP after 30 min preincubation with 10 μM BAPTA-AM
# How it was run: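 Serum-starved (24 h, 37°C) 1321N1 cells stably expressing HA-tagged P2Y2R constructs were preincubated 30 min with buffer or 10 μM BAPTA-AM, then stimulated with 1 mM UTP. Cells were lysed in RIPA buffer and FAK was immunoprecipitated. Tyrosine phosphorylation was detected by anti-phosphotyrosine immunoblot after 7.5% SDS-PAGE, with chemiluminescence read-out. Three to six experiments.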
# P2Y2R (wild-type) = test: Calcium mobilization; assay type: cell-based, human
# [7] = target: P2Y2R (D^97 ↦ E), RGE mutant (Homo sapiens, UniProt P41231, D97E); test: Calcium mobilization; assay type: cell-based; details: 1321N1 cells
# K562 cells = test: Fluorescence-activated cell sorting of integrin surface expression; assay type: cell-based, human; details: overnight treatment with 100 nM PDBu
# [8] = system: K562 erythroleukemia cells; test: Ligand-coated bead-binding assay; assay type: cell-based, human; details: number of beads bound per 100 cells; 1 h at 37°C; mean ± SEM
# P2Y1R (F^119 ↦ R) = P2Y1R (F^119 ↦ R) (Meleagris gallopavo, UniProt P49652, F108R); test: Calcium mobilization; assay type: cell-based, turkey; details: read-out: EC50 (for Ca^2+ mobilization); 1321N1 cells; mean ± SEM (n = 3)
# P2Y1R (D^121 ↦ E) = P2Y1R (D^121 ↦ E) (Meleagris gallopavo, UniProt P49652, D110E); test: Calcium mobilization; assay type: cell-based, turkey; details: read-out: EC50 (for Ca^2+ mobilization); 1321N1 cells; mean ± SEM (n = 3)
# P2Y1R (wild-type) = P2Y1R (wild-type) (Meleagris gallopavo, UniProt P49652); test: Calcium mobilization; assay type: cell-based, turkey; details: read-out: EC50 (for Ca^2+ mobilization); 1321N1 cells; mean ± SEM (n = 3)
# P2Y1R (D^116 ↦ E) = P2Y1R (D^116 ↦ E) (Meleagris gallopavo, UniProt P49652, D105E); test: Calcium mobilization; assay type: cell-based, turkey; details: read-out: EC50 (for Ca^2+ mobilization); 1321N1 cells; mean ± SEM (n = 3)
# wild-type P2Y2R [9] = test: IP assay; assay type: cell-based, human; details: overnight treatment with peptide; not shown
# How it was run: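 Wild-type P2Y2R 1321N1 transfectants were labelled 24 h with 2 μCi [3H]inositol (20 Ci/mmol) in serum-free, inositol-free DME. Cells were washed and held 30 min at 37°C in 30 mM LiCl buffer, then stimulated 10 min with UTP. Extraction used ice-cold 10% perchloric acid with neutralisation. Inositol phosphates were separated on Dowex columns and counted by liquid scintillation.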
# [10] = overnight (18 h) with 100 μM peptide, 1 μM UTP 5 min
# [11] = overnight (18 h) with 100 μM peptide, 10 nM UTP 5 min
# [12] = shorter incubation periods than overnight, not shown
# P2Y2R (D^97 ↦ E), RGE mutant, sequence (P41231 whole entry D97E): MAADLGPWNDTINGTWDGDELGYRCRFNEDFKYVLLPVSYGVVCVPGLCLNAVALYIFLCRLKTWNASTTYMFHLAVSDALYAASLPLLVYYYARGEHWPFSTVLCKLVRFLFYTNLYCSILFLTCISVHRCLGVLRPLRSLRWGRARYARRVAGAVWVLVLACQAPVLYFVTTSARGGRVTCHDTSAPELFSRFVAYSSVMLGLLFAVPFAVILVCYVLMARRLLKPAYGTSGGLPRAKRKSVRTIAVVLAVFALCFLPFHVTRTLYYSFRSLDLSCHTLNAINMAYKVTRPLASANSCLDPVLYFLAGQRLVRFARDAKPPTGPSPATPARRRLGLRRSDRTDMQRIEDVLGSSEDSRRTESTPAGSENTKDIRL
# P2Y1R (F^119 ↦ R), sequence (P49652 whole entry F108R): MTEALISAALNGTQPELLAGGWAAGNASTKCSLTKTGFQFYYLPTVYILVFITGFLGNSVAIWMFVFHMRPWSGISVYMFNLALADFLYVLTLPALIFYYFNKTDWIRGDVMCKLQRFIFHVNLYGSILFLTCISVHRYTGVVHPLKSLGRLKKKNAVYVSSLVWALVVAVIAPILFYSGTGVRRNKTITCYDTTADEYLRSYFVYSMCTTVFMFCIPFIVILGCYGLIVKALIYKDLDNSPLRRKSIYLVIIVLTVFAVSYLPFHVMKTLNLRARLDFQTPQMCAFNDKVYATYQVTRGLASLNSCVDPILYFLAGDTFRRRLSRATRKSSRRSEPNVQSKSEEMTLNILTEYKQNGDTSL
# P2Y1R (D^121 ↦ E), sequence (P49652 whole entry D110E): as the sequence (P49652 whole entry F108R) above, with R108F, D110E counted along it
# P2Y1R (wild-type), sequence (P49652 whole entry): as the sequence (P49652 whole entry F108R) above, with R108F counted along it
# P2Y1R (D^116 ↦ E), sequence (P49652 whole entry D105E): as the sequence (P49652 whole entry F108R) above, with D105E, R108F counted along it
# αVβ5 integrin (human (endogenous in K562)), sequence (P06756 31-1048, chain 1 of 2): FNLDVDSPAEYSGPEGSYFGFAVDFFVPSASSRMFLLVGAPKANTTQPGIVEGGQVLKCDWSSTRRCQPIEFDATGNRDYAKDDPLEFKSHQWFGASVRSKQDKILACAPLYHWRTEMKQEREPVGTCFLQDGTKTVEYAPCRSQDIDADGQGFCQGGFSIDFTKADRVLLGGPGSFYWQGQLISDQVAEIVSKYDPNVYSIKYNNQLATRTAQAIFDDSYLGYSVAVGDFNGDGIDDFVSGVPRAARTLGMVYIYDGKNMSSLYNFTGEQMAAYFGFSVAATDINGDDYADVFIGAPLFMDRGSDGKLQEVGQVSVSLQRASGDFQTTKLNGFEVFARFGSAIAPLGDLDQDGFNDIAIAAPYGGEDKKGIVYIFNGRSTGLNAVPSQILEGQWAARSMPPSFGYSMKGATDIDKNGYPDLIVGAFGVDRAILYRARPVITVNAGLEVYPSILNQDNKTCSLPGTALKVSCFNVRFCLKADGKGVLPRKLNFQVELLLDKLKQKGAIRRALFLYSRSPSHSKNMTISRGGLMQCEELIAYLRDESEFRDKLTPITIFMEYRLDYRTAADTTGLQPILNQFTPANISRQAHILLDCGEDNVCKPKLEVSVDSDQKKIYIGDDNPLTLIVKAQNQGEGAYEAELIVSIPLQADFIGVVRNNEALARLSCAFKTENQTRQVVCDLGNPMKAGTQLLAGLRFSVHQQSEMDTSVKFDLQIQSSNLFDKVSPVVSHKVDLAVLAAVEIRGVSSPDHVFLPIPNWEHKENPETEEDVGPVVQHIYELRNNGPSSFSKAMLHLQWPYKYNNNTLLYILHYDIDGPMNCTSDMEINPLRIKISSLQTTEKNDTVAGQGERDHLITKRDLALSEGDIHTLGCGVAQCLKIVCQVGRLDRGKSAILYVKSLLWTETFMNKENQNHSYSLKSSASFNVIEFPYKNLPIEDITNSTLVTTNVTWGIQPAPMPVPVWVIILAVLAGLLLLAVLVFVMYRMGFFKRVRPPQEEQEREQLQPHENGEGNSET
# αVβ5 integrin (human (endogenous in K562)), sequence (P18084 24-799, chain 2 of 2, further chain): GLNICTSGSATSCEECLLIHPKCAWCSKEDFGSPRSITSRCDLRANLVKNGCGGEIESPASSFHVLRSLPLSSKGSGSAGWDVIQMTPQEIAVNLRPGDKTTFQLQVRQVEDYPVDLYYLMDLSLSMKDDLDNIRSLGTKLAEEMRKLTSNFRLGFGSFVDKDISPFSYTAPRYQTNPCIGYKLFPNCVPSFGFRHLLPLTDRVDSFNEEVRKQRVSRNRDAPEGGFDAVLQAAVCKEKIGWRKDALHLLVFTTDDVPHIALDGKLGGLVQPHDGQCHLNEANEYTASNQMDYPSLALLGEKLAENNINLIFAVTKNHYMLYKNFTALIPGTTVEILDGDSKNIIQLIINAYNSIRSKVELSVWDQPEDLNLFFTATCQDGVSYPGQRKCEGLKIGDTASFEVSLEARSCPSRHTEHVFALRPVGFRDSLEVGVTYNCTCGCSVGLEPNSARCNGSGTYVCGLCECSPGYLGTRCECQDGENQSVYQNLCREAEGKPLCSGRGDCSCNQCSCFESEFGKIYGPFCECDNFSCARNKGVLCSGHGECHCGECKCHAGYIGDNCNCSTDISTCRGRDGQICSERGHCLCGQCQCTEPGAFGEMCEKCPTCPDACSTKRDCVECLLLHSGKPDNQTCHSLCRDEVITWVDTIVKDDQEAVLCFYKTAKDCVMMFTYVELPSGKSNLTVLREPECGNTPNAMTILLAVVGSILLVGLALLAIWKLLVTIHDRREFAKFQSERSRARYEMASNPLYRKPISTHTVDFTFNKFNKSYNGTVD
# αVβ3 integrin (human (endogenous in K562)), sequence (P06756 31-1048, chain 1 of 2): as the sequence (P06756 31-1048, chain 1 of 2) above
# αVβ3 integrin (human (endogenous in K562)), sequence (P05106 27-788, chain 2 of 2, further chain): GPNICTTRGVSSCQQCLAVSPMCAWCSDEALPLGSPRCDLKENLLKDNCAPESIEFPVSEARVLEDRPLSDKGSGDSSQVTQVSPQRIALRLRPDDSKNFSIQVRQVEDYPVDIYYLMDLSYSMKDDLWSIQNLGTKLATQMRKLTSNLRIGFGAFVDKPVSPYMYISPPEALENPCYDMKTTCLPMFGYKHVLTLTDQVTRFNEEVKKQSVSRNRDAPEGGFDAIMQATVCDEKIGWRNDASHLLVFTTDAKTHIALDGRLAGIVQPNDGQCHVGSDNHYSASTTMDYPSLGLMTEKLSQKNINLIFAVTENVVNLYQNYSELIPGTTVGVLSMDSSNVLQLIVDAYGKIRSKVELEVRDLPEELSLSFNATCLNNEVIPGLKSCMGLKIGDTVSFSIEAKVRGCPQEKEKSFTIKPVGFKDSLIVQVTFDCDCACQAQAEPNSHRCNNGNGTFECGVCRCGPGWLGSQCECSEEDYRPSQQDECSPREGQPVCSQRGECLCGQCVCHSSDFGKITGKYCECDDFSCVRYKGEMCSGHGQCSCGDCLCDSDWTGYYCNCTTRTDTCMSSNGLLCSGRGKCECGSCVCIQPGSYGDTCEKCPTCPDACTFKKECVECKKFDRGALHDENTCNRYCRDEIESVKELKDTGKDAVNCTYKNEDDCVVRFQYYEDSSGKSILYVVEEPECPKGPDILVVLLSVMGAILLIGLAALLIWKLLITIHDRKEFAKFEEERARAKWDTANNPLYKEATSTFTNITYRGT
molecule,measurement,setting,value
human vitronectin (ligand),"adhesion index (AI, beads bound per 100 K562 cells) (beads bound per 100 cells)",[1],300
same,"adhesion index (AI, beads bound per 100 K562 cells) (beads bound per 100 cells)",[2],300
RGES,Effect on P2Y2R-mediated FAK phosphorylation,wild-type P2Y2R [3]; [10],no effect
same,Effect on P2Y2R-mediated ERK1/2 phosphorylation,wild-type P2Y2R [4]; [11],no effect
"O=C(O)CN(CC(=O)O)c1ccccc1OCCOc1ccccc1N(CC(=O)O)CC(=O)O [BAPTA, 1,2-bis(2-aminophenoxy)ethane-N,N,N′,N′-tetraacetic acid]",Effect on UTP-induced ERK1/2 phosphorylation,RGE mutant P2Y2R [5],not affected
same,Effect on UTP-induced FAK phosphorylation,wild-type P2Y2R [3]; 1 mM UTP after 30 min preincubation with 10 μM BAPTA-AM,inhibited
same,Effect on UTP-induced FAK phosphorylation,RGE mutant P2Y2R [6],inhibited
same,Effect on UTP-induced ERK1/2 phosphorylation,wild-type P2Y2R [4]; 100 μM UTP after 30 min preincubation with 10 μM BAPTA-AM,partially inhibited
pertussis toxin,Inhibition of Ca^2+ mobilization,"P2Y2R (wild-type); 200 ng/ml PTX overnight, 1 μM UTP, 1321N1 cells",30%
same,Effect on Ca^2+ mobilization,"[7]; 200 ng/ml PTX overnight, 100 μM UTP",insensitive
"CCCC(=O)O[C@@H]1[C@@H](C)[C@@]2(O)[C@@H](C=C(CO)C[C@]3(O)C(=O)C(C)=C[C@@H]23)[C@@H]2C(C)(C)[C@]12OC(=O)CCC [PDBu, phorbol dibutyrate]","Fluorescence intensity or percentage of cells stained by antiintegrin antibodies (α5, αVβ5, β3)",K562 cells,did not increase
Nc1ncnc2c1ncn2[C@@H]1O[C@H](COP(=O)(O)OP(=O)(O)OP(=O)(O)O)[C@@H](O)[C@H]1O [ATP],EC50,"P2Y2R (wild-type); read-out: EC50 (for Ca^2+ mobilization), 1321N1 cells, mean ± SEM (n = 3)",850 ± 130 nM
same,EC50,"[7]; read-out: EC50 (for Ca^2+ mobilization), mean ± SEM (n = 3)",785000 ± 125000 nM
fibronectin,AI (adhesion index) of ligand-coated beads bound to K562 cells,[8],318 ± 14
Nc1ncnc2c1ncn2[C@@H]1O[C@H](COP(=O)(O)OP(=O)(O)O)[C@@H](O)[C@H]1O [ADP],EC50,P2Y1R (F^119 ↦ R),2020 ± 270 nM
same,EC50,P2Y1R (D^121 ↦ E),80 ± 10 nM
same,EC50,P2Y1R (wild-type),60 ± 10 nM
same,EC50,P2Y1R (D^116 ↦ E),60 ± 10 nM
RGDS,Effect on P2Y2R-mediated Ca^2+ mobilization,"P2Y2R (wild-type); overnight treatment with peptide, not shown",not inhibited
same,Effect on P2Y2R-mediated IP formation,wild-type P2Y2R [9],not inhibited
same,Effect on P2Y2R-mediated FAK phosphorylation,wild-type P2Y2R [3]; [10],inhibited
same,Effect on P2Y2R-mediated FAK phosphorylation,wild-type P2Y2R [3]; [12],did not cause inhibition
same,Effect on P2Y2R-mediated ERK1/2 phosphorylation,wild-type P2Y2R [4]; [11],inhibited
same,Effect on P2Y2R-mediated ERK1/2 phosphorylation,wild-type P2Y2R [4]; [12],did not cause inhibition
"vitronectin: human vitronectin purchased from Calbiochem, coated on latex beads (protein, UniProt P04004 20-478, looked up, coated on latex beads) Vitronectin: DQESCKGRCTEGFNVDKKCQCDELCSYYQSCCTDYTAECKPQVTRGDVFTMPEDEYTVYDDGEEKNNATVHEQVGGPSLTSDLQAQSKGNPEQTPVLKPEEEAPAPEVGASKPEGIDSRPETLHPGRPQPPAEEELCSGKPFDAFTDLKNGSLFAFRGQYCYELDEKAVRPGYPKLIRDVWGIEGPIDAAFTRINCQGKTYLFKGSQYWRFEDGVLDPDYPRNISDGFDGIPDNVDAALALPAHSYSGRERVYFFKGKQYWEYQFQHQPSQEECEGSSLSAVFEHFAMMQRDSWEDIFELLFWGRTSAGTRQPQFISRDWHGVPGQVDAAMAGRIYISGMAPRPSLAKKQRFRHRNRKGYRSQRGHSRGRNQNSRRPSRATWLSLFSSEESNLGANNYDDYRMDWLVPATCEPIQSVFFFSGDKYYRVNLRTRRVDTVDPPYPRSIAQYWLGCPAPGHL",AI (adhesion index) of ligand-coated beads bound to K562 cells,[8],300 ± 28
